Structures are written as SMILES.

Data set [1] is described as follows: Half life in CD1 mouse at 2 mg/kg, iv and 10 mg/kg, po. Format: ADME, organism-based. To be noted: in vivo. The method, boiled down:
(§1)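 Male CD1 mice. IV dosing at 2 mg/kg, formulated either in 20% captisol/80% water or in 10% dimethylacetamide/23% water/67% PEG 400. Oral dosing at 10 mg/kg, formulated either in 10% Pluronic F108/90% OraPlus or in 0.1% Tween-80/0.5% CMC in water. Reported: CL, Vss, t1/2 and oral F.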

The nature of data set [2]: Volume of distribution at steady state in Sprague-Dawley rat at 2 mg/kg, iv and 10 mg/kg, po. To be noted: in vivo, read-out: Vdss. Format: ADME, organism-based. The method, boiled down: (§2)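 Male Sprague-Dawley rats. IV dosing at 2 mg/kg in DMSO. Oral dosing at 10 mg/kg in 0.1% Tween-80/0.5% CMC/99.4% water. Reported: CL, Vss, t1/2 (terminal t1/2 where marked), MRT and oral F.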

Data set [3] can be described thus: Oral bioavailability in CD1 mouse at 10 mg/kg. Format: ADME, organism-based. To be noted: in vivo. The method, boiled down:
as §1

Data set [4] is described as follows: Plasma protein binding in po dosed mouse after 4 hrs. Format: ADME, organism-based. To be noted: read-out: PPB (converted).
Another data set is described as follows: in vivo. The conditions noted are these: mouse, adipose tissue fat / plasma, po, 50 mg/kg.
Data set [5] in a line: Volume of distribution at steady state in CD1 mouse at 2 mg/kg, iv and 10 mg/kg, po. Format: ADME, organism-based. To be noted: in vivo, read-out: Vdss. The method, boiled down: as §1
A short description of data set [6]: Oral bioavailability in Sprague-Dawley rat at 10 mg/kg. Format: ADME, organism-based. The conditions noted are these: in vivo. The method, boiled down: as §2
Data set [7] can be described thus: Terminal half life in Sprague-Dawley rat at 2 mg/kg, iv and 10 mg/kg, po. To be noted: in vivo, read-out: beta t1/2 (converted). Format: ADME, organism-based. The method, boiled down: as §2
Data set [8] deals with Plasma. Nature of the data set: Free plasma concentration in po dosed mouse after 4 hrs. Format: ADME, organism-based. The conditions noted are these: in vivo.
The nature of data set [9]: Clearance in CD1 mouse at 2 mg/kg, iv and 10 mg/kg, po. Format: ADME, organism-based. To be noted: in vivo. The method, boiled down:
as §1

A short description of data set [10]: Clearance in Sprague-Dawley rat at 2 mg/kg, iv and 10 mg/kg, po. To be noted: in vivo. Format: ADME, organism-based. The method, boiled down:
as §2

Data set [11] in a line: Plasma protein binding in mouse at 30 mg/kg, po after 4 hrs. Format: ADME, organism-based. On the set-up: dose 30 mg/kg, route oral. The conditions noted are these: read-out: PPB (converted).
Data set [12] is described as follows: Plasma concentration in mouse at 10 mg/kg, po after 4 hrs. Format: ADME, organism-based. On the set-up: dose 10 mg/kg, route oral.
The nature of data set [13]: Drug uptake in mouse adipose tissue fat at 10 mg/kg, po after 8 hrs. Format: ADME, organism-based. Set-up: dose 10 mg/kg, route oral. To be noted: read-out: Drug uptake.
The nature of data set [14]: Plasma concentration in mouse at 10 mg/kg, po after 8 hrs. Format: ADME, organism-based. On the set-up: dose 10 mg/kg, route oral.
Data set [15] can be described thus: Drug uptake in mouse adipose tissue fat at 30 mg/kg, po after 4 hrs. Format: ADME, organism-based. On the set-up: dose 30 mg/kg, route oral. To be noted: read-out: Drug uptake.
A short description of data set [16]: Drug uptake in mouse adipose tissue fat at 30 mg/kg, po after 6 hrs. Set-up: dose 30 mg/kg, route oral. To be noted: read-out: Drug uptake. Format: ADME, organism-based.
The nature of data set [17]: Drug uptake in mouse adipose tissue fat at 30 mg/kg, po after 2 hrs. Format: ADME, organism-based. On the set-up: dose 30 mg/kg, route oral. The conditions noted are these: read-out: Drug uptake.
The nature of data set [18]: Drug uptake in mouse adipose tissue fat at 10 mg/kg, po after 6 hrs. Format: ADME, organism-based. On the set-up: dose 10 mg/kg, route oral. The conditions noted are these: read-out: Drug uptake.
The nature of data set [19]: Plasma concentration in mouse at 30 mg/kg, po after 2 hrs. Format: ADME, organism-based. Set-up: dose 30 mg/kg, route oral.
Data set [20] relates to Mus musculus. Nature of the data set: Ex vivo inhibition of 11beta-HSD1 in mouse adipose tissue at 10 mg/kg, po after 2 hrs. Format: functional. The method, boiled down:
(§3)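 Mice dosed orally at 10 or 30 mg/kg. Adipose 11β-HSD1 activity measured ex vivo as percent inhibition.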

A short description of data set [21]: Plasma concentration in mouse at 10 mg/kg, po after 6 hrs. Format: ADME, organism-based. On the set-up: dose 10 mg/kg, route oral.
In data set [22] the test system is Mus musculus. Nature of the data set: Ex vivo inhibition of 11beta-HSD1 in mouse adipose tissue at 30 mg/kg, po after 2 hrs. Format: functional. The method, boiled down:
as §3

In data set [23] the test system is Plasma. Nature of the data set: Free plasma concentration in mouse at 30 mg/kg, po after 4 hrs. On the set-up: dose 30 mg/kg, route oral. The conditions noted are these: in vivo. Format: ADME, organism-based. The method, boiled down: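 Mice dosed orally at 30 mg/kg and sampled at 4 h. Free plasma concentration calculated from total plasma level using mouse plasma protein binding.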

Data set [24] is described as follows: Plasma concentration in mouse at 10 mg/kg, po after 2 hrs. Set-up: dose 10 mg/kg, route oral. Format: ADME, organism-based.
Data set [25] deals with Mus musculus. Nature of the data set: Ex vivo inhibition of 11beta-HSD1 in mouse adipose tissue at 30 mg/kg, po after 8 hrs. Format: functional. The method, boiled down:
as §3

Data set [26] can be described thus: Drug uptake in mouse adipose tissue fat at 30 mg/kg, po after 8 hrs. Format: ADME, organism-based. Set-up: dose 30 mg/kg, route oral. The conditions noted are these: read-out: Drug uptake.
A short description of data set [27]: Drug uptake in mouse adipose tissue fat at 10 mg/kg, po after 4 hrs. To be noted: read-out: Drug uptake. Set-up: dose 10 mg/kg, route oral. Format: ADME, organism-based.
Data set [28] can be described thus: Half life in Sprague-Dawley rat at 2 mg/kg, iv and 10 mg/kg, po. Format: ADME, organism-based. To be noted: in vivo. The method, boiled down:
as §2

The nature of data set [29]: Plasma concentration in mouse at 30 mg/kg, po after 6 hrs. Format: ADME, organism-based. On the set-up: dose 30 mg/kg, route oral.
For data set [30], the system named is Mus musculus. Nature of the data set: Ex vivo inhibition of 11beta-HSD1 in mouse adipose tissue at 30 mg/kg, po after 6 hrs. Format: functional. The method, boiled down: as §3
Data set [31] deals with 11-beta-hydroxysteroid dehydrogenase 1 (Mus musculus, UniProt P50172). Nature of the data set: Inhibition of mouse 11beta-HSD1 expressed in Escherichia coli using [3H]cortisone as substrate by scintillation proximity assay. On the technique in general: SPA uses beads or plates that emit light when radiolabelled molecules are held near them.
Data set [32] in a line: Plasma concentration in mouse at 30 mg/kg, po after 8 hrs. Format: ADME, organism-based. Set-up: dose 30 mg/kg, route oral.
Data set [33] is described as follows: Plasma concentration in mouse at 30 mg/kg, po after 4 hrs. Format: ADME, organism-based. Set-up: dose 30 mg/kg, route oral.
Data set [34] relates to Mus musculus. Nature of the data set: Ex vivo inhibition of 11beta-HSD1 in mouse adipose tissue at 30 mg/kg, po after 4 hrs. Format: functional. The method, boiled down: as §3
Data set [35] is described as follows: Drug uptake in mouse adipose tissue fat at 10 mg/kg, po after 2 hrs. Format: ADME, organism-based. The conditions noted are these: read-out: Drug uptake. Set-up: dose 10 mg/kg, route oral.
Data set [36] concerns Mus musculus. Nature of the data set: Ex vivo inhibition of 11beta-HSD1 in mouse adipose tissue at 10 mg/kg, po after 4 hrs. Format: functional. The method, boiled down: as §3

11-beta-hydroxysteroid dehydrogenase 1, sequence (P50172 whole entry): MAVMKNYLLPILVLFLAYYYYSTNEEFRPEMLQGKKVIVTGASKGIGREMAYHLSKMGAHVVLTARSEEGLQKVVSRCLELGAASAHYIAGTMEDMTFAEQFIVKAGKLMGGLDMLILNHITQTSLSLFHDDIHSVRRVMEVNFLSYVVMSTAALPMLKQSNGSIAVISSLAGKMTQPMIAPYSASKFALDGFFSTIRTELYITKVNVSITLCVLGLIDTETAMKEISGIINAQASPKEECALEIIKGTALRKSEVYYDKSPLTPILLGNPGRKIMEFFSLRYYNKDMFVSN

The bioavailability is dose-corrected exposure relative to a reference, in per cent. Read a low bioavailability as little systemic uptake. In general, Kp refers to the ratio of the level in a tissue or fluid to that in plasma or blood. As to `CC(C)[C@]1(C)SC(N[C@H]2C[C@@H]3CC[C@H]2C3)=NC1=O`, the values for the half-life in [1] and in data set [7] were 3.32 h and 12.2 h, respectively. The values for the Vd in data set [2] and in data set [5] were 1.53 L/kg and 0.9 L/kg, respectively. The bioavailability in data set [3] was found to be 31%; in data set [6], 34%. The fraction unbound at 4 h in data set [4] is 0.099. The molecule further registered a Kp in “in vivo” of 1.34. The “Cp(f)” value in the data set with Plasma [8] is 240 nM. Further, the clearance in data set [9] is 55.2 mL/min/kg; in data set [10], 19.3 mL/min/kg.
A word on the inhibition in vivo: it is the percentage by which the read-out fell short of the control. A high value points to a response far below the control. Broadly, the Ki is the dissociation constant of the complex between target and ligand, obtained from inhibition or displacement. Read a high Ki as weaker binding. Take `CC(C)[C@]1(C)SC(N[C@H]2C[C@H]3C[C@@H]2C[C@@H]3O)=NC1=O`: the figures for the half-life in [1] and in [28] were 5.72 h and 2.17 h, respectively. Further, the Vd in data set [2] was determined as 0.97 L/kg; in data set [5], 1.43 L/kg. Further, the bioavailability is above 100% in [3] and 58% in [6]. The fraction unbound at 4 h in data set [11] is 0.591. The concentration at 4 h was determined as 1050 nM in data set [12], 980 nM in [15], 820 nM in [27] and 3590 nM in data set [33]. Also, the concentration at 8 h came out at 130 nM in data set [13], 190 nM in [14], 580 nM in data set [26] and 390 nM in data set [32]. The concentration at 6 h in [16] came to 2020 nM; in data set [18] it was 220 nM; in data set [21] it was 380 nM; in data set [29] it was 1710 nM. The concentration at 2 h was 4670 nM in data set [17], 19500 nM in [19], 4500 nM in [24] and 980 nM in data set [35]. The results for the inhibition in vivo at 10 mg/kg with Mus musculus [20] and with Mus musculus [36] were 38% and 31%, respectively. The inhibition in vivo at 30 mg/kg with Mus musculus [22] came out at 51%; with Mus musculus [25], 36%; with Mus musculus [30], 36%; with Mus musculus [34], 46%. The “Cp(f)” value in the data set with Plasma [23] came out at 2100 nM. The molecule also yielded a Ki in data set [31] of 152 nM. The figures for the clearance in data set [9] and in data set [10] were 24.7 mL/min/kg and 7.33 mL/min/kg, respectively.
`CC(C)[C@]1(C)SC(N[C@H]2C[C@H]3C[C@@H]2C[C@H]3O)=NC1=O`: the Vd in data set [2] is 1.43 L/kg. In data set [28], this molecule had a half-life of 2.41 h. Also, the affinity in data set [31], expressed as Ki, was 181 nM. This molecule showed a clearance in data set [10] of 12.3 mL/min/kg.
Turning to `CC(C)[C@]1(C)SC(N[C@H]2C[C@H]3C[C@@H]2CC3=O)=NC1=O`, in data set [31], the affinity corresponds to a Ki of 230 nM.
Turning to `CC(C)(O)[C@]1(C)SC(N[C@H]2C[C@@H]3CC[C@H]2C3)=NC1=O`, the Vd in [2] was determined as 0.53 L/kg. The bioavailability in data set [6] amounted to 53%. In data set [28], this molecule showed a half-life of 0.24 h. The same molecule had a clearance in data set [10] of 32 mL/min/kg.
